Measured values as given in ChEMBL document CHEMBL4390693, “New analogs of SYA013 as sigma-2 ligands with anticancer activity” (Bioorg Med Chem, 2019).

How the values were obtained:
[1] = Displacement of [3H]-DTG from sigma 2 receptor (unknown origin) expressed in HEK293T cell membranes; parameters: species or system Homo sapiens
[2] = molecular target: Sigma non-opioid intracellular receptor 1 (Homo sapiens, UniProt Q99720); experiment: Displacement of [3H]-Pentazocine from sigma 1 receptor (unknown origin) expressed in HEK293T cell membranes
[3] = organism: Homo sapiens; experiment: Selectivity index, ratio of Ki for displacement of [3H]-Pentazocine from sigma 1 receptor (unknown origin) expressed in HEK293T cell membranes to KI for displacement of [3H]-DTG from sigma 2 receptor (unknown origin) expressed in HEK293T cell membranes
How it was run: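 Sigma-1 and sigma-2 binding was run by the NIMH Psychoactive Drug Screening Program. pKi is the mean of three independent experiments, each done at least in triplicate. The index is the ratio of the two receptor Ki values.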

[4] = test system: MDA-MB-231; experiment: Cytotoxicity against human MDA-MB-231 cells assessed as reduction in cell viability incubated for 72 hrs by resazurin reagent based fluorescent assay; format: functional; conditions: MDA-MB-231, 72 h
How it was run: (§1)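 Cells seeded at 20,000 per well, attached overnight in experimental medium with 5% FBS at 37 °C, then exposed to varying concentrations of σ2 ligands in 1:9 DMSO/acetone (cisplatin in 0.9% saline) for 24, 48 or 72 h, with re-dosing every 24 h. Matched vehicle controls. Read-out is 0.02% resazurin for 2-3 h, fluorescence ex 560/em 590 nm, viability as % of control. IC50 from non-linear regression of log concentration.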

[5] = test system: MDA-MB-231; experiment: Cytotoxicity against human MDA-MB-231 cells assessed as reduction in cell viability incubated for 48 hrs by resazurin reagent based fluorescent assay; format: functional; conditions: MDA-MB-231, 48 h; how it was run: as §1
[6] = test system: MDA-MB-231; experiment: Cytotoxicity against human MDA-MB-231 cells assessed as reduction in cell viability incubated for 24 hrs by resazurin reagent based fluorescent assay; format: functional; conditions: MDA-MB-231, 24 h; how it was run: as §1
[7] = test system: A549; experiment: Cytotoxicity against human A549 cells assessed as reduction in cell viability resazurin reagent based fluorescent assay; format: functional; how it was run: as §1
[8] = test system: MDA-MB-468; experiment: Cytotoxicity against human MDA-MB-468 cells assessed as reduction in cell viability resazurin reagent based fluorescent assay; format: functional; how it was run: as §1
[9] = test system: MCF-10A; experiment: Cytotoxicity against human MCF10A cells assessed as reduction in cell viability resazurin reagent based fluorescent assay; how it was run: as §1
[10] = test system: MIA PaCa-2; experiment: Cytotoxicity against human MIAPaCa2 cells assessed as reduction in cell viability resazurin reagent based fluorescent assay; format: functional; how it was run: as §1
[11] = test system: PC-3; experiment: Cytotoxicity against human PC3 cells assessed as reduction in cell viability resazurin reagent based fluorescent assay; format: functional; how it was run: as §1
[12] = test system: PANC-1; experiment: Cytotoxicity against human PANC1 cells assessed as reduction in cell viability resazurin reagent based fluorescent assay; format: functional; how it was run: as §1
[13] = test system: HEK293; experiment: Cytotoxicity against HEK293 cells assessed as reduction in cell viability incubated for 72 hrs by resazurin reagent based fluorescent assay; conditions: Homo sapiens, HEK293, 72 h; how it was run: as §1

Sigma non-opioid intracellular receptor 1, sequence (Q99720 whole entry): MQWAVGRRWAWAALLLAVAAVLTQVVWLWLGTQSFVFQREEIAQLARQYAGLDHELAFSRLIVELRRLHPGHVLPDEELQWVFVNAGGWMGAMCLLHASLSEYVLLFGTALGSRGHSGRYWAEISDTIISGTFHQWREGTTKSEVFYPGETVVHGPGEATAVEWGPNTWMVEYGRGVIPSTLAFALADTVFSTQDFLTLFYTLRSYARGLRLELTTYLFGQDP

SMILES	Ki [1] [nM]	pKi [1]	Ki [2] [nM]	Ratio Ki [3]	IC50 [4] [nM]	IC50 [5] [nM]	IC50 [6] [nM]	IC50 [7] [nM]	IC50 [8] [nM]	IC50 [9] [nM]	IC50 [10] [nM]	IC50 [11] [nM]	IC50 [12] [nM]	IC50 [13] [nM]
O=C1c2ccc(F)cc2CC1CCN1CCCN(c2ccccn2)CC1 (stereo not drawn)	1.8	8.75	44	24.4										
O/N=C(\CCCN1CCCN(c2ccc(Cl)cc2)CC1)c1ccc(F)cc1	3.5	8.46	5.1	1.5	7000	8000	17000	5800	4000	20000	1500	6900	140	
O=C1c2ccc(Cl)cc2CC1CCN1CCN(c2ccc(Cl)cc2)CC1 (stereo not drawn)	18	7.74	21	1.2										
O=C1C(CCN2CCCN(c3ccc(Cl)cc3)CC2)=Cc2cc(F)ccc21	20	7.7	78	3.9										
O=C1c2ccccc2CC1CCN1CCCN(c2ccc(Cl)cc2)CC1 (stereo not drawn)	4.4		21	4.8										
O=C(CCCN1CCCN(c2ccc(Cl)cc2)CC1)c1ccc(F)cc1					15000	18000	36000	6200	5000	22000	2000	8200	400	
O/N=C1/c2ccc(F)cc2CC1CCN1CCCN(c2ccc(Cl)cc2)CC1 (stereo not drawn)	407	6.4	277	0.7		8000		> 200000			10000		76000	
O=C1c2ccc(Cl)cc2CC1CCN1CCCN(c2ccc(Cl)cc2)CC1 (stereo not drawn)	19	7.72	26	1.4										
O=C1c2ccc(F)cc2CC1CCN1CCCN(c2ccc(Cl)cn2)CC1 (stereo not drawn)	0.7	9.13	16	22.9		58000		52000			42000		51000	
Fc1ccc2c(c1)CC(CCN1CCCN(c3ccccn3)CC1)C2 (stereo not drawn)	1.4	8.85	22	15.7										
O=C1C(CCN2CCCN(c3ccc(Cl)cc3)CC2)=Cc2cc(Cl)ccc21	13	7.9	4.9	0.4										
O=C1c2ccc(F)cc2CC1CCN1CCCN(c2ccc(Cl)cc2)CC1 (stereo not drawn)	0.6	9.22	63	105	20100	23500	33600							41300
